The test addresses T1, Histone-lysine N-methyltransferase NSD2 (Homo sapiens, UniProt O96028).
T1 sequence (O96028 whole entry): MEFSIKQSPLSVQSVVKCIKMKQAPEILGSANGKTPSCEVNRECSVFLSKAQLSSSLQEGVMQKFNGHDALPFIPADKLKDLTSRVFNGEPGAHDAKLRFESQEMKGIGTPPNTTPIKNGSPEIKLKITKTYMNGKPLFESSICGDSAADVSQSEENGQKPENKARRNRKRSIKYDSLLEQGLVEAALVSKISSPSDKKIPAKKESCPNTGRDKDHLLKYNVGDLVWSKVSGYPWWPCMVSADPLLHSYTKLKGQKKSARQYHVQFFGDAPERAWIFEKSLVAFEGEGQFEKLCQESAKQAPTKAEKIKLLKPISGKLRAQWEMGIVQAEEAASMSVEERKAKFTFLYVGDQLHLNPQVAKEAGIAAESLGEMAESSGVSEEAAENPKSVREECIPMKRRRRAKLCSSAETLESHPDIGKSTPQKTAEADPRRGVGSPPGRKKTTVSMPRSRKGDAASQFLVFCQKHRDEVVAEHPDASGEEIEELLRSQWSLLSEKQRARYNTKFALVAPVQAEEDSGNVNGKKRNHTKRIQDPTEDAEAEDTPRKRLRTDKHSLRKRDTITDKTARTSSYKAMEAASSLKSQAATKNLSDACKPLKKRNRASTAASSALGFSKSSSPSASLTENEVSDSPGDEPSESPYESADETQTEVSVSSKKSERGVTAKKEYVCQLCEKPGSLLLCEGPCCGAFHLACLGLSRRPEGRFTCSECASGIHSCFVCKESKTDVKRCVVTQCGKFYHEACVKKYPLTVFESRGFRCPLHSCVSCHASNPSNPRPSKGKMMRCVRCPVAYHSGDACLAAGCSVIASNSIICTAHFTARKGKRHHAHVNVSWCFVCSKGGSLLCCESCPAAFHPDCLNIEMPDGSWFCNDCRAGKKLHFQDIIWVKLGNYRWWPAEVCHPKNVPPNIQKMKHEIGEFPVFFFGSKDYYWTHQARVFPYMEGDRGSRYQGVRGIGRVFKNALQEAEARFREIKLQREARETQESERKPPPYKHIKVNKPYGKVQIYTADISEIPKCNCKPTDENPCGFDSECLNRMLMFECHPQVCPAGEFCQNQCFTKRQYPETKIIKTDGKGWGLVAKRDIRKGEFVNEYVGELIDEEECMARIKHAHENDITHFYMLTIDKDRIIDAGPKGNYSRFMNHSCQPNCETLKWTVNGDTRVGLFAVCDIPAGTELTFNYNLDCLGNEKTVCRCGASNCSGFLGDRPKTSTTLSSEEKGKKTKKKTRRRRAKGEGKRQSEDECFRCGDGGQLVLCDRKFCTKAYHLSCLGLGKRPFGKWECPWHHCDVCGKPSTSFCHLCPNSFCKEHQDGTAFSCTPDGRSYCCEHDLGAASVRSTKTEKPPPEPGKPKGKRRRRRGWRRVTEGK
Briefly: Binding affinity to NSD2 PWWP1 domain (unknown origin) assessed as dissociation constant by surface plasmon resonance analysis. The essentials:
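SPR in single-cycle kinetics, HBS-EP buffer (20 mM HEPES pH 7.4, 150 mM NaCl, 3 mM EDTA, 0.05% Tween-20) with 5% DMSO. Ten concentrations from 200 μM top, twofold dilutions. Contact time 60 s, dissociation 120 s, flow 75 μL/min; Kd derived.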
(In general: SPR reads the build-up and loss of mass on a sensor chip optically.)

For `N#Cc1ccc(C(C(N)=O)N2CCC2c2ccc(Cl)cc2)cc1` (stereo unspecified), the Kd was 41 µM.

The term Kd denotes the free concentration of one partner at which half of the binding sites on the other are occupied at equilibrium, for simple one-to-one binding.

(Values after ChEMBL document CHEMBL4732170, “Discovery of Small-Molecule Antagonists of the PWWP Domain of NSD2” (J Med Chem, 2021).)
